From ChEMBL document CHEMBL3232958, “Antiproliferative and uncoupling effects of delocalized, lipophilic, cationic gallic acid derivatives on cancer cell lines. Validation in vivo in singenic mice” (J Med Chem, 2014)
Active and inactive are the calls of the source. No cut-off for these calls is given here.

How the values were obtained:
[1] = Cytotoxicity against mouse TA3/Ha cells after 48 hrs by neutral red assay; assay type: functional, cell-based
How it was run: (§1)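 Neutral red uptake after 48 h exposure at 37 °C, 5% CO2. Seeding: 1 × 10^5 cells/mL for TA3, TA3-MTX-R and CCRF-CEM; 4 × 10^4 cells/mL for MM3MG. Dye at 100 μg/mL for 2 h, then ethanol/acetic acid extraction and absorbance at 540 nm. IC50 from variable-slope sigmoidal dose–response fit; at least three independent experiments in triplicate, mean ± SEM.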

[2] = Cytotoxicity against mouse multidrug-resistant TA3-MTX-R cells after 48 hrs by neutral red assay; assay type: functional, cell-based; how it was run: as §1
CCRF-CEM = assay: Cytotoxicity against human CCRF-CEM cells after 48 hrs by neutral red assay; assay type: functional, cell-based; how it was run: as §1
[3] = Cytotoxicity against mouse MM3MG cells after 48 hrs by neutral red assay; assay type: cell-based; how it was run: as §1
TA3/Ha [4] = assay: Induction of apoptosis in mouse TA3/Ha cells assessed as caspase 3 activation at 0.5 uM after 24 hrs by Western blot analysis; assay type: functional, cell-based
How it was run: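 Caspase 3 measured by Western blot. RIPA lysates, 50 μg protein run on 12% SDS–PAGE. Anti-caspase 3 (1:1000) and tubulin loading control (1:10000) overnight at 4 °C; HRP secondary for 2 h. ECL detection and densitometry.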

TA3/Ha [5] = assay: Induction of apoptosis in mouse TA3/Ha cells assessed as early stage apoptotic cells at 0.5 uM after 24 to 48 hrs using annexin V/propidium iodide staining by flow cytometry; assay type: functional, cell-based
How it was run: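 Annexin V-FITC/PI flow cytometry on 1 × 10^5 cells/mL treated for 24 and 48 h at 37 °C, 5% CO2. 5 min staining at room temperature; 5000 events recorded. Early apoptosis scored as annexin V+/PI−. Staurosporine 10 μM as positive control; at least three experiments, ANOVA with Bonferroni test.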

TA3/Ha [6] = assay: Cytotoxicity against mouse TA3/Ha cells up to 24 hrs by lactate dehydrogenase assay; assay type: functional, cell-based
How it was run: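 LDH release measured with a kit on 2 × 10^5 cells/mL incubated at 37 °C, 5% CO2, 90% humidity. Supernatant taken after centrifugation at 600g for 3 min, then 30 min with reaction mix at room temperature; absorbance read at 450 nm.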

TA3/Ha [7] = assay: Reduction of ATP level in mouse TA3/Ha cells at 1 to 20 uM after 2 hrs by CellTiter-Glo luminescent assay; assay type: functional, cell-based
How it was run: (§2)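 CellTiter-Glo luminescence on 2 × 10^5 cells/mL incubated with cation for 2 h. Aliquot held 10 min at room temperature in the dark before reading; at least three experiments.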

TA3/Ha [8] = assay: Reduction of ATP level in mouse TA3/Ha cells after 2 hrs by CellTiter-Glo luminescent assay; assay type: functional, cell-based; how it was run: as §2
[9] = Toxicity in mouse TA3/Ha cells assessed as cell membrane integrity after 24 hrs using propidium iodide by flow cytometry; assay type: cell-based; details: 2 to 4 h, in the assay text read “after 2 to 4 hrs” for “after 24 hrs”
How it was run: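 Membrane integrity by PI uptake on flow cytometry. Cells were seeded, grown for 24 h at 37 °C, 5% CO2, then given fresh medium with cation for 2 and 4 h before PI was added. Mean ± SEM of at least three experiments.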

TA3/Ha [10] = assay: Induction of NAD(P)H oxidation in mouse TA3/Ha cells assessed as reduction of NAD(P)H/NAD(P)+ ratio at 12 uM by spectrofluorometer analysis; assay type: functional, cell-based
How it was run: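 Intact TA3 tumour cells, 2.5 mg protein/mL, in PBS pH 7.4 with 2.5 mM glutamine as substrate. Stirred and thermostatted at 25 °C. NAD(P)H autofluorescence (ex 340, em 420 nm) recorded as a time course by spectrofluorometer. Rotenone, FCCP or cation added during the trace.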

| SMILES | IC50 [1] | IC50 [2] | IC50 (CCRF-CEM) | IC50 [3] | Activity (TA3/Ha [4]) | Activity (TA3/Ha [5]) | Activity (TA3/Ha [6]) | Activity (TA3/Ha [7]) | Activity (TA3/Ha [8]) | Activity [9] | Activity (TA3/Ha [10]) |
| --- | --- | --- | --- | --- | --- | --- | --- | --- | --- | --- | --- |
| CCCCCCCCCCCCOC(=O)c1cc(O)c(O)c(O)c1 [DODECYL GALLATE] | 7.06 µM | 3 µM | 15.5 µM | 30 µM |  |  |  |  |  |  |  |
| O=C(O)c1cc(O)c(O)c(O)c1 [GALLIC ACID] | 163 µM | 160 µM | > 200 µM | > 200 µM |  |  |  |  |  |  |  |
| O=C(OCCCCCCCCCCC[P+](c1ccccc1)(c1ccccc1)c1ccccc1)c1cc(O)c(O)c(O)c1.[Br-] | 6.4 µM | 3.7 µM | 19.8 µM | 14.3 µM | inactive | Active | Active | Active | Dose-dependent effect | Non-toxic |  |
| c1ccc(P(c2ccccc2)c2ccccc2)cc1 | 190 µM | > 200 µM | 184 µM | > 200 µM |  |  |  |  |  |  |  |
| C=C(C)[C@H]1Cc2c(ccc3c2O[C@@H]2COc4cc(OC)c(OC)cc4[C@@H]2C3=O)O1 |  |  |  |  |  |  |  |  |  |  | Active |
